Source: ChEMBL document CHEMBL1629527, “In vitro antifungal activities of bis(alkylpyridinium)alkane compounds against pathogenic yeasts and molds” (Antimicrob Agents Chemother, 2010)

Legend:
Cryptococcus neoformans [1] = assay: Antifungal activity against Cryptococcus neoformans 05-202523 after 24 to 72 hrs by broth microdilution method; type: functional
In short: (§1)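 Broth microdilution MIC per CLSI M27-A3 (yeasts) or M38-A2 (molds). RPMI 1640 with L-glutamine, without bicarbonate, buffered to pH 7.0 with 0.165 M MOPS. Final test range for the compounds was 0.175–87.5 μM. Incubation at 35°C with visual reading at 24–72 h. MIC was the lowest concentration giving 100% inhibition versus the growth control (azoles 50% or 100%, by organism). Each isolate was run in duplicate in two independent experiments.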

Lichtheimia corymbifera [2] = assay: Antifungal activity against Absidia corymbifera 04-200170 after 24 to 72 hrs by broth microdilution method; type: functional; in short: as §1
Candida parapsilosis [3] = assay: Antifungal activity against Candida parapsilosis 04-202398 after 24 to 72 hrs by broth microdilution method; type: functional; settings: Lodderomyces parapsilosis; in short: as §1
Aspergillus flavus [4] = assay: Antifungal activity against Aspergillus flavus 05-203758 after 24 to 72 hrs by broth microdilution method; type: functional; in short: as §1
Candida albicans [5] = assay: Antifungal activity against Candida albicans ATCC 90028 after 48 to 72 hrs; type: functional
In short: (§2)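 MFC: after the MIC read, 30-μl aliquots from each well without visible growth were plated onto Sabouraud dextrose agar and incubated at 35°C. Reading was at 48–72 h for yeasts and up to 7 days for molds. MFC was the lowest concentration with no colonies.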

Pichia kudriavzevii [6] = assay: Antifungal activity against Candida krusei ATCC 6258 after 24 to 72 hrs by broth microdilution method; type: functional; in short: as §1
Pichia kudriavzevii [7] = assay: Antifungal activity against Candida krusei […] after 48 to 72 hrs; type: functional; in short: as §2
Candida albicans [8] = assay: Antifungal activity against Candida albicans ATCC 10231 after 24 to 72 hrs by broth microdilution method; type: functional; in short: as §1
Aspergillus flavus [9] = assay: Antifungal activity against Aspergillus flavus ATCC 204304 after 24 to 72 hrs by broth microdilution method; type: functional; in short: as §1
Nakaseomyces glabratus [10] = assay: Antifungal activity against Candida glabrata 04-202345 after 48 to 72 hrs; type: functional; in short: as §2
Fusarium solani = assay: Antifungal activity against Fusarium solani 04-203102 after 24 to 72 hrs by broth microdilution method; type: functional
In short: (§3)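 Mold isolates subcultured on potato dextrose agar, then tested by CLSI M38-A2 broth microdilution in RPMI 1640 (L-glutamine, no bicarbonate) buffered to pH 7.0 with 0.165 M MOPS. Compounds were dissolved in water and tested at a final 0.175–87.5 μM. Plates were incubated at 35°C. MIC was read visually as the lowest concentration giving 100% inhibition versus the growth control. Each isolate was run in duplicate in two independent experiments.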

Nakaseomyces glabratus [11] = assay: Antifungal activity against Candida glabrata 04-202345 after 24 to 72 hrs by broth microdilution method; type: functional; in short: as §1
Pichia kudriavzevii [12] = assay: Antifungal activity against Candida krusei 04-202328 after 24 to 72 hrs by broth microdilution method; type: functional; in short: as §1
Aspergillus fumigatus [13] = assay: Antifungal activity against Aspergillus fumigatus 05-203114 after 24 to 72 hrs by broth microdilution method; type: functional; in short: as §1
Candida parapsilosis [14] = assay: Antifungal activity against Candida parapsilosis ATCC 22019 after 48 to 72 hrs; type: functional; settings: Lodderomyces parapsilosis; in short: as §2
Pichia kudriavzevii [15] = assay: Antifungal activity against Candida krusei 04-202328 after 48 to 72 hrs; type: functional
In short: (§4)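 CLSI M27-A3 broth microdilution for yeasts in RPMI 1640 with L-glutamine and no bicarbonate, buffered with 0.165 M MOPS to pH 7.0. Compounds were dissolved in water and tested at 0.175–87.5 μM final, 35°C. MIC was read visually at 24–72 h as 100% inhibition versus growth control. For MFC, 30 μl from clear wells went onto SDA at 35°C for 48–72 h, reading the lowest concentration without colonies. Duplicates, two independent runs.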

Scedosporium apiospermum = assay: Antifungal activity against Scedosporium apiospermum 05-203100 after 24 to 72 hrs by broth microdilution method; type: functional; in short: as §3
Rhizopus arrhizus [16] = assay: Antifungal activity against Rhizopus oryzae 05-203111 after 48 to 72 hrs; type: functional
In short: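 After the broth microdilution MIC read, suspension from every well without visible growth was plated onto Sabouraud dextrose agar and incubated at 35°C, up to 7 days for molds. MFC was taken as the lowest drug concentration with no colonies.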

Pichia kudriavzevii [17] = assay: Antifungal activity against Candida krusei ATCC 9258 after 24 to 72 hrs by broth microdilution method; type: functional; in short: as §1
[18] = Antifungal activity against Exophiala jeanselmei 03-200268 after 24 to 72 hrs by broth microdilution method; type: functional; in short: as §1
[19] = system: Cunninghamella bertholletiae; assay: Antifungal activity against Cunninghamella bertholletiae 99-12187 after 24 to 72 hrs by broth microdilution method; type: functional; in short: as §1
Aspergillus terreus [20] = assay: Antifungal activity against Aspergillus terreus 05-202844 after 48 to 72 hrs; type: functional; in short: as §2
Cryptococcus neoformans [21] = assay: Antifungal activity against Cryptococcus neoformans ATCC 90112 after 24 to 72 hrs by broth microdilution method; type: functional; in short: as §1
Candida parapsilosis [22] = assay: Antifungal activity against Candida parapsilosis ATCC 22019 after 24 to 72 hrs by broth microdilution method; type: functional; settings: Lodderomyces parapsilosis; in short: as §1
[23] = system: Cryptococcus gattii species complex; assay: Antifungal activity against Cryptococcus gattii 05-200122 after 24 to 72 hrs by broth microdilution method; type: functional, Cryptococcus bacillisporus; in short: as §1
[24] = Antifungal activity against Paecilomyces lilacinus 05-200601 after 24 to 72 hrs by broth microdilution method; type: functional; settings: Purpureocillium lilacinum; in short: as §3
Cryptococcus neoformans [25] = assay: Antifungal activity against Cryptococcus neoformans 05-202523 after 48 to 72 hrs; type: functional; in short: as §2
Aspergillus fumigatus [26] = assay: Antifungal activity against Aspergillus fumigatus ATCC 204305 after 24 to 72 hrs by broth microdilution method; type: functional; in short: as §1
Exophiala spinifera [27] = assay: Antifungal activity against Exophiala spinifera 03-200803 after 24 to 72 hrs by broth microdilution method; type: functional; in short: as §3
Lomentospora prolificans [28] = assay: Antifungal activity against Scedosporium prolificans 05-203060 after 24 to 72 hrs by broth microdilution method; type: functional; in short: as §3
Rhizopus arrhizus [29] = assay: Antifungal activity against Rhizopus oryzae 05-203111 after 24 to 72 hrs by broth microdilution method; type: functional; in short: as §3
Candida tropicalis = assay: Antifungal activity against Candida tropicalis 04-202361 after 24 to 72 hrs by broth microdilution method; type: functional; in short: as §1
Aspergillus terreus [30] = assay: Antifungal activity against Aspergillus terreus 05-202844 after 24 to 72 hrs by broth microdilution method; type: functional; in short: as §1
Candida albicans [31] = assay: Antifungal activity against Candida albicans ATCC 90028 after 24 to 72 hrs by broth microdilution method; type: functional; in short: as §1
Exophiala spinifera [32] = assay: Antifungal activity against Exophiala spinifera 03-200803 after 48 to 72 hrs; type: functional
In short: (§5)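 CLSI M38-A2 broth microdilution for molds in RPMI 1640 with L-glutamine and no bicarbonate, buffered with 0.165 M MOPS to pH 7.0. Compounds were dissolved in water and tested at 0.175–87.5 μM final, 35°C, up to 7 days. MIC was read visually as 100% inhibition versus growth control. For MFC, clear wells were plated on SDA and the lowest concentration with no colonies taken. Each isolate was run in duplicate, two independent experiments.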

Lomentospora prolificans [33] = assay: Antifungal activity against Scedosporium prolificans 05-203060 after 48 to 72 hrs; type: functional; in short: as §5
[34] = Antifungal activity against Exophiala jeanselmei 03-200268 after 48 to 72 hrs; type: functional; in short: as §5
Lichtheimia corymbifera [35] = assay: Antifungal activity against Absidia corymbifera 04-200170 after 48 to 72 hrs; type: functional; in short: as §5
Aspergillus fumigatus [36] = assay: Antifungal activity against Aspergillus fumigatus ATCC 204305 after 48 to 72 hrs; type: functional; in short: as §5
Aspergillus flavus [37] = assay: Antifungal activity against Aspergillus flavus ATCC 204304 after 48 to 72 hrs; type: functional; in short: as §2
Aspergillus flavus [38] = assay: Antifungal activity against Aspergillus flavus 05-203758 after 48 to 72 hrs; type: functional; in short: as §5
[39] = Antifungal activity against Paecilomyces lilacinus 05-200601 after 48 to 72 hrs; type: functional; settings: Purpureocillium lilacinum; in short: as §5
Aspergillus fumigatus [40] = assay: Antifungal activity against Aspergillus fumigatus 05-203114 after 48 to 72 hrs; type: functional; in short: as §5
Candida parapsilosis [41] = assay: Antifungal activity against Candida parapsilosis 04-202398 after 48 to 72 hrs; type: functional; settings: Lodderomyces parapsilosis; in short: as §4

Compound	MIC (Cryptococcus neoformans [1]) [µg/mL]	MIC (Lichtheimia corymbifera [2]) [µg/mL]	MIC (Candida parapsilosis [3]) [µg/mL]	MIC (Aspergillus flavus [4]) [µg/mL]	MIC (Pichia kudriavzevii [6]) [µg/mL]	MIC (Candida albicans [8]) [µg/mL]	MIC (Aspergillus flavus [9]) [µg/mL]	MIC (Fusarium solani) [µg/mL]	MIC (Nakaseomyces glabratus [11]) [µg/mL]	MIC (Pichia kudriavzevii [12]) [µg/mL]	MIC (Aspergillus fumigatus [13]) [µg/mL]	MIC (Scedosporium apiospermum) [µg/mL]	MIC (Pichia kudriavzevii [17]) [µg/mL]	MIC [18] [µg/mL]	MIC [19] [µg/mL]	MFC (Aspergillus terreus [20]) [µg/mL]	MIC (Cryptococcus neoformans [21]) [µg/mL]	MIC (Candida parapsilosis [22]) [µg/mL]	MIC [23] [µg/mL]	MIC [24] [µg/mL]	also measured
CC(C)CCc1cc[n+](CCCCCCCCCCCC[n+]2ccc(CCC(C)C)cc2)cc1.[Cl-].[Cl-]	11.8	> 47.3	> 47.3	> 47.3	23.7	2.96	> 47.3	47.3	1.48	23.7	> 47.3	11.8	11.8	2.96	> 47.3	5.9	2.96	1.48	1.48	> 47.3	MFC (Candida albicans [5]): 5.9 µg/mL; MFC (Pichia kudriavzevii [7]): 23.7 µg/mL; MFC (Nakaseomyces glabratus [10]): 5.9 µg/mL; MFC (Candida parapsilosis [14]): 2.96 µg/mL; MFC (Pichia kudriavzevii [15]): 47.3 µg/mL; MFC (Rhizopus arrhizus [16]): 23.7 µg/mL; MFC (Cryptococcus neoformans [25]): 47.3 µg/mL; MIC (Aspergillus fumigatus [26]): > 47.3 µg/mL; MIC (Exophiala spinifera [27]): 1.48 µg/mL; MIC (Lomentospora prolificans [28]): 2.96 µg/mL; MIC (Rhizopus arrhizus [29]): 5.9 µg/mL; MIC (Candida tropicalis): 2.96 µg/mL; MIC (Aspergillus terreus [30]): 2.96 µg/mL; MIC (Candida albicans [31]): 2.96 µg/mL
CCCCCc1cccc[n+]1CCCCCCCCCCCC[n+]1ccccc1CCCCC.[Cl-].[Cl-]	47.3	> 47.3	47.3	> 47.3	23.7	1.48	> 47.3	23.7	0.37	23.7	> 47.3	1.48	23.7	0.74	47.3	1.48	5.9	0.74	1.48	> 47.3	MFC (Candida parapsilosis [14]): 1.48 µg/mL; MFC (Exophiala spinifera [32]): 0.74 µg/mL; MFC (Lomentospora prolificans [33]): 5.9 µg/mL; MFC (Rhizopus arrhizus [16]): 5.9 µg/mL; MFC [34]: 2.96 µg/mL; MIC (Aspergillus fumigatus [26]): > 47.3 µg/mL; MIC (Exophiala spinifera [27]): 0.37 µg/mL; MIC (Lomentospora prolificans [28]): 1.48 µg/mL; MIC (Rhizopus arrhizus [29]): 2.96 µg/mL; MIC (Candida tropicalis): 0.74 µg/mL; MIC (Aspergillus terreus [30]): 0.74 µg/mL; MIC (Candida albicans [31]): 1.48 µg/mL
CCCCCc1cc[n+](CCCCCCCCCCCC[n+]2ccc(CCCCC)c(CCCCC)c2)cc1CCCCC.[Cl-].[Cl-]	7.5	14.9	7.5	14.9	1.86	1.86	7.5	14.9	0.93	1.86	7.5	3.7	1.86	1.86	7.5	1.86	1.86	1.86	1.86	14.9	MFC (Pichia kudriavzevii [7]): 3.7 µg/mL; MFC (Lichtheimia corymbifera [35]): 27.8 µg/mL; MFC (Aspergillus fumigatus [36]): 14.9 µg/mL; MFC (Aspergillus flavus [37]): 14.9 µg/mL; MFC (Lomentospora prolificans [33]): 3.7 µg/mL; MFC (Aspergillus flavus [38]): 29.8 µg/mL; MFC [39]: 29.8 µg/mL; MFC [34]: 3.7 µg/mL; MIC (Aspergillus fumigatus [26]): 7.5 µg/mL; MIC (Exophiala spinifera [27]): 1.86 µg/mL; MFC (Aspergillus fumigatus [40]): 14.9 µg/mL; MIC (Lomentospora prolificans [28]): 1.86 µg/mL; MIC (Rhizopus arrhizus [29]): 1.86 µg/mL; MIC (Candida tropicalis): 1.86 µg/mL; MIC (Aspergillus terreus [30]): 0.93 µg/mL; MFC (Candida parapsilosis [41]): 14.9 µg/mL; MIC (Candida albicans [31]): 1.86 µg/mL
